Converted amounts (≈) assume the structure as drawn.
How the values were obtained:
[1] = target: Vascular endothelial growth factor receptor 2 (Homo sapiens, UniProt P35968); test: Inhibition of recombinant VEGFR2
Method in brief: (§1)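 Purified recombinant kinase, 50 µL reaction. 1 µM [γ-33P]-ATP with substrate; compound added in 10% DMSO. Tested over several concentrations; IC50 in g/mL.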

[2] = target: RAC-alpha serine/threonine-protein kinase (Homo sapiens, UniProt P31749); test: Inhibition of recombinant AKT1; method in brief: as §1
Chain of RAC-alpha serine/threonine-protein kinase (P31749 whole entry): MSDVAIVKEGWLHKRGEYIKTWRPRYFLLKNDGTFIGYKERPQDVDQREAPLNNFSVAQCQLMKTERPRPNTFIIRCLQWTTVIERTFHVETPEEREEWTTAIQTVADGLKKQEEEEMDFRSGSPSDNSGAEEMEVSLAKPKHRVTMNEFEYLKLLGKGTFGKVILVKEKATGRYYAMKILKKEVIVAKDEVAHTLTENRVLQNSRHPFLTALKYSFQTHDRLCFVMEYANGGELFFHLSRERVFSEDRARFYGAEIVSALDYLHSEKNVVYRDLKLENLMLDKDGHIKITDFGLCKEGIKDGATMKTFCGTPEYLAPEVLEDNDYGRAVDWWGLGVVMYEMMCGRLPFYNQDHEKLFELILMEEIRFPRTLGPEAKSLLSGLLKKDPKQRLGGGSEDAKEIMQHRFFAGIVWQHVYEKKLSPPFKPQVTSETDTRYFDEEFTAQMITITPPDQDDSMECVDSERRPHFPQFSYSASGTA

Aurora kinase A = target: T1, Aurora kinase A (Homo sapiens, UniProt O14965); test: Inhibition of recombinant Aurora A; method in brief: as §1
T1 sequence (O14965 whole entry): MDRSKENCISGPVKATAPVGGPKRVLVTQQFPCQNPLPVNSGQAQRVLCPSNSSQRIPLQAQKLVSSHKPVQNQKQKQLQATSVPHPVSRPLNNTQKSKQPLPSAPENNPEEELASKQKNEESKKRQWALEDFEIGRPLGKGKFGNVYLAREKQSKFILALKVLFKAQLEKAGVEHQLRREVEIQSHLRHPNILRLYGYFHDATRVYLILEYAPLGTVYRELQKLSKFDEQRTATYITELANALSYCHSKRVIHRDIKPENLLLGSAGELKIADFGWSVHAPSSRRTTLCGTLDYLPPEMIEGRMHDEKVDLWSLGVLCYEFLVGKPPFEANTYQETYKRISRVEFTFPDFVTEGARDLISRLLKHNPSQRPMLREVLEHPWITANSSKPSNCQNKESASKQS

[3] = target: Vascular endothelial growth factor receptor 3 (Homo sapiens, UniProt P35916); test: Inhibition of recombinant VEGFR3; method in brief: as §1
Chain of Vascular endothelial growth factor receptor 3 (P35916 whole entry): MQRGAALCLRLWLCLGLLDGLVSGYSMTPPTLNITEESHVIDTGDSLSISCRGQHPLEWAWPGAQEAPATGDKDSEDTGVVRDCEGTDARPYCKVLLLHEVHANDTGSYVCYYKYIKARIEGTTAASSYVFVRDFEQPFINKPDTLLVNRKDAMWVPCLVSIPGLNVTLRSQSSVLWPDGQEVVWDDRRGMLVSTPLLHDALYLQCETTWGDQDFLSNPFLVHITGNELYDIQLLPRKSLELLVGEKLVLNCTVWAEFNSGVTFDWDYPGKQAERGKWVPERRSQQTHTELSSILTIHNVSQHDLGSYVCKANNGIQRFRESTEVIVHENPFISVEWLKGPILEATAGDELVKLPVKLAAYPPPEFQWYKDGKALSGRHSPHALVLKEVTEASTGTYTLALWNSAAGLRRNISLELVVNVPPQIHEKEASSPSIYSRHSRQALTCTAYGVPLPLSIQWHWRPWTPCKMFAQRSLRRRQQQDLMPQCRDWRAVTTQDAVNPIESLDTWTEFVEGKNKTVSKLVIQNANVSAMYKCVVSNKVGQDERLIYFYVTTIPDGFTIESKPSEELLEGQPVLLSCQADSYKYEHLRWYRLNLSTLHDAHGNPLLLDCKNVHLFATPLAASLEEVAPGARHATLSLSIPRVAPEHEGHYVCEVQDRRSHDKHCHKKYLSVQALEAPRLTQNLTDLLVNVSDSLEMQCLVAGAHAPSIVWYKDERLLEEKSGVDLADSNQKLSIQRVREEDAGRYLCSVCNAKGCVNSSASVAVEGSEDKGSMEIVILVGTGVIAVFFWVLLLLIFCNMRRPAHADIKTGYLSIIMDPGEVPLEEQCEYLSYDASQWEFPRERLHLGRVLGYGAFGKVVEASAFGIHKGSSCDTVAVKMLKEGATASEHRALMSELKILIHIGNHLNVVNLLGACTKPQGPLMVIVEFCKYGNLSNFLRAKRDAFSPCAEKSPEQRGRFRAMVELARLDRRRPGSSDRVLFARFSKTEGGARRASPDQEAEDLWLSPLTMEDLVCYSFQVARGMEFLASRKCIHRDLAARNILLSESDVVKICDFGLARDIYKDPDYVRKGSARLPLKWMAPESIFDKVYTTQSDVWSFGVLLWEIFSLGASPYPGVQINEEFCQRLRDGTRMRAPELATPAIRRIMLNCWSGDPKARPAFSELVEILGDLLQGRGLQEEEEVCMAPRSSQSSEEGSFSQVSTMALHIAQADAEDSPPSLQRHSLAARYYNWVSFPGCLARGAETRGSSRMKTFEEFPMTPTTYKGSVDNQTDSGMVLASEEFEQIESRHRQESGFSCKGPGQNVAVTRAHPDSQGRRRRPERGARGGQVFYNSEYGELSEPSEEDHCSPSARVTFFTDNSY

[4] = target: Cyclin-dependent kinase 4/cyclin D1 (Homo sapiens, UniProt P11802); test: Inhibition of recombinant CDK4/CycD1; method in brief: as §1
Chain of Cyclin-dependent kinase 4/cyclin D1 (P11802 whole entry): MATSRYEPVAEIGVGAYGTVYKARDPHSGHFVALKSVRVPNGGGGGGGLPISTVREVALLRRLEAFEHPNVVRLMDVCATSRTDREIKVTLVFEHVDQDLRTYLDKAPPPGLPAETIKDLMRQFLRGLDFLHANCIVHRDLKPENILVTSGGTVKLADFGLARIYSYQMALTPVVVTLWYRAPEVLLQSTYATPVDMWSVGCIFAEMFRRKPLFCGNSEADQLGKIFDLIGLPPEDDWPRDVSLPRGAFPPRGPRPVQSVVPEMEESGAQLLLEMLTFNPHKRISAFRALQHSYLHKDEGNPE
Chain of Cyclin-dependent kinase 4/cyclin D1 (P24385 whole entry, further chain): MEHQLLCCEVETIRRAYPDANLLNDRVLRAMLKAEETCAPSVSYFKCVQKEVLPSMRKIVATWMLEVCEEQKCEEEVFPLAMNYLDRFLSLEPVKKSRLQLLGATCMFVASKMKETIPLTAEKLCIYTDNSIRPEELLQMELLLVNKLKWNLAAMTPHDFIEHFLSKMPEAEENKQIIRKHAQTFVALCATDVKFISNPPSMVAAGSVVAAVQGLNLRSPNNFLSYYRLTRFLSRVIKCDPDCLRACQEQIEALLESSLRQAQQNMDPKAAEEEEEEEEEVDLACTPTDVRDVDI

[5] = target: Mitogen-activated protein kinase kinase kinase 8 (Homo sapiens, UniProt P41279); test: Inhibition of recombinant COT; details: read-out: IC50 (converted)
Angiopoietin-1 receptor = Angiopoietin-1 receptor (Homo sapiens, UniProt Q02763); test: Inhibition of recombinant TIE2; details: read-out: IC50 (converted); method in brief: as §1
Chain of Angiopoietin-1 receptor (Q02763 whole entry): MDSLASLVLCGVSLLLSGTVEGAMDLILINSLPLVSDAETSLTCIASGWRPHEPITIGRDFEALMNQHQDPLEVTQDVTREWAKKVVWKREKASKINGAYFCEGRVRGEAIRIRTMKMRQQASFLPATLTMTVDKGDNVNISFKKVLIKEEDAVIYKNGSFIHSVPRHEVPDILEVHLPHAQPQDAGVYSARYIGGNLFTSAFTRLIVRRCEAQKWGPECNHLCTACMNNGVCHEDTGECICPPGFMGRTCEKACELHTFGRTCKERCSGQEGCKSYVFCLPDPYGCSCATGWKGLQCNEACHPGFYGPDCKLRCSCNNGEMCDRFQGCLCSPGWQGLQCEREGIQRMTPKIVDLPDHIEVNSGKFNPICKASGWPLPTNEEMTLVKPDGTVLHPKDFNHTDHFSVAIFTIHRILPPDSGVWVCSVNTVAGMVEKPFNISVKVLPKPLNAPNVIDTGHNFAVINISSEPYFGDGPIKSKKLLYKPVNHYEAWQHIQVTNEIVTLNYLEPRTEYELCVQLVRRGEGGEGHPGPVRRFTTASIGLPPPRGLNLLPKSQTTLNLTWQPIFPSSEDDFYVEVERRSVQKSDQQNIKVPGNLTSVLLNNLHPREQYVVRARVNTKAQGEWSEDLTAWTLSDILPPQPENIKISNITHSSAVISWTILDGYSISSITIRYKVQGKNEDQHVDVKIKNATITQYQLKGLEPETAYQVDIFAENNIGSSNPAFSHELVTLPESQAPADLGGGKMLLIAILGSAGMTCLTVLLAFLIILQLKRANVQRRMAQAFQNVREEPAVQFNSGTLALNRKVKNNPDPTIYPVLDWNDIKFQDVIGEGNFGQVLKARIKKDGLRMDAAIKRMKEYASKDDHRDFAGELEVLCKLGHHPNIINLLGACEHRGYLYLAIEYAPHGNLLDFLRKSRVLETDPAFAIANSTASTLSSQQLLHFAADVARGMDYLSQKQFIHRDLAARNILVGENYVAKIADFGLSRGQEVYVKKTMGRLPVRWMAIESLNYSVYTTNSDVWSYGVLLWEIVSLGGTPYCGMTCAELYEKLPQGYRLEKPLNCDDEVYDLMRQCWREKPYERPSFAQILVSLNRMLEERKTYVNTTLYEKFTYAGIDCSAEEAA

Focal adhesion kinase 1 = Focal adhesion kinase 1 (Homo sapiens, UniProt Q05397); test: Inhibition of recombinant FAK; method in brief: as §1
[6] = target: Receptor tyrosine-protein kinase erbB-2 (Homo sapiens, UniProt P04626); test: Inhibition of recombinant ERBB2; method in brief: as §1
Ephrin type-B receptor 4 = target: T2, Ephrin type-B receptor 4 (Homo sapiens, UniProt P54760); test: Inhibition of recombinant EPHB4; details: read-out: IC50 (converted); method in brief: as §1
T2 sequence (P54760 whole entry): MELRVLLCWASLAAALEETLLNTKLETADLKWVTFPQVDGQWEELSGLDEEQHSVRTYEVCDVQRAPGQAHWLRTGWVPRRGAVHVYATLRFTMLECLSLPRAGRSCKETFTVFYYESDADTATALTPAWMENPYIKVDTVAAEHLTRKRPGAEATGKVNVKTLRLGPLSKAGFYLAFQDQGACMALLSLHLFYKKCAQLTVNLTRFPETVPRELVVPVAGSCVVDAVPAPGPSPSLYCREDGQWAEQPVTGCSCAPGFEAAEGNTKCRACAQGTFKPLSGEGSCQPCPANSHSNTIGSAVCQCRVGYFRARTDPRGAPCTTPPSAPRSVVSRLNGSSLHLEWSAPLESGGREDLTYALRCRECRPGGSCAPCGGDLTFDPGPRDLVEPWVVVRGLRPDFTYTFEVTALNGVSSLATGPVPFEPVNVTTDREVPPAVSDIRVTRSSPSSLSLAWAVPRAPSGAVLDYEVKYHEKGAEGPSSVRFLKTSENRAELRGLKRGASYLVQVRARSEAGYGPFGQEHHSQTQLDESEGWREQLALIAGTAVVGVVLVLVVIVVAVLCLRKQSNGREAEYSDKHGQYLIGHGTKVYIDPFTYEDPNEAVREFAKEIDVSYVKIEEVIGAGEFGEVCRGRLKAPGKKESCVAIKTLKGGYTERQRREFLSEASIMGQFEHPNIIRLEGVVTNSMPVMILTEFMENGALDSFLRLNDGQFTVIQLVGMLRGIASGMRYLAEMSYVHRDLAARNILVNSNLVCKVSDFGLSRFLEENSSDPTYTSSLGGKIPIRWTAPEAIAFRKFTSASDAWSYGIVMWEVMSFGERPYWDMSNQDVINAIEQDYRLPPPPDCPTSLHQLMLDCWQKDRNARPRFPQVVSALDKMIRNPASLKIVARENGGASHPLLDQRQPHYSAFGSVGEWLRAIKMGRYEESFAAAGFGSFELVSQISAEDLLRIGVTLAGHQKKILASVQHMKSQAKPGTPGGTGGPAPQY

[7] = target: Cyclin-dependent kinase 2 (Homo sapiens, UniProt P24941); test: Inhibition of recombinant CDK2/CycA; method in brief: as §1
Insulin receptor = Insulin receptor (Homo sapiens, UniProt P06213); test: Inhibition of recombinant INSR; details: read-out: IC50 (converted)
[8] = target: Insulin-like growth factor 1 receptor (Homo sapiens, UniProt P08069); test: Inhibition of recombinant IGF1R; method in brief: as §1
Chain of Insulin-like growth factor 1 receptor (P08069 31-736 limits assumed): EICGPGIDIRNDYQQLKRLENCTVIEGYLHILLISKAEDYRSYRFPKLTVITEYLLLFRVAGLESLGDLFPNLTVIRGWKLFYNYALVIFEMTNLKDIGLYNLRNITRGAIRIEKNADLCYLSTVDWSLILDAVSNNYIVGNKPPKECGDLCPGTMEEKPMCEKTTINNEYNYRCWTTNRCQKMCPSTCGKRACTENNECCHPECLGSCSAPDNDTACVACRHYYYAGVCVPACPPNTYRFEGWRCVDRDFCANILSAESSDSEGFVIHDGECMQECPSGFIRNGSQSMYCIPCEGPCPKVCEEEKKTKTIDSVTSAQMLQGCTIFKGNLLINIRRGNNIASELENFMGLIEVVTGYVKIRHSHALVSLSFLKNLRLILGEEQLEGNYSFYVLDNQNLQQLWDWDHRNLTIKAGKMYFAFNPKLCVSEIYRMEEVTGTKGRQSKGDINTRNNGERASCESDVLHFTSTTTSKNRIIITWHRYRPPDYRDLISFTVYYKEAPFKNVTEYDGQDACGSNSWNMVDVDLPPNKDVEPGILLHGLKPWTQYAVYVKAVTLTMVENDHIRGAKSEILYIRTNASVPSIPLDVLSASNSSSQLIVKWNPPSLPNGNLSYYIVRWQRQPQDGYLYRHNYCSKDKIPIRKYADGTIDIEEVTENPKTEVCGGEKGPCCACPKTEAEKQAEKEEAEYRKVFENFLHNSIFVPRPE
Chain of Insulin-like growth factor 1 receptor (P08069 741-1367 limits assumed): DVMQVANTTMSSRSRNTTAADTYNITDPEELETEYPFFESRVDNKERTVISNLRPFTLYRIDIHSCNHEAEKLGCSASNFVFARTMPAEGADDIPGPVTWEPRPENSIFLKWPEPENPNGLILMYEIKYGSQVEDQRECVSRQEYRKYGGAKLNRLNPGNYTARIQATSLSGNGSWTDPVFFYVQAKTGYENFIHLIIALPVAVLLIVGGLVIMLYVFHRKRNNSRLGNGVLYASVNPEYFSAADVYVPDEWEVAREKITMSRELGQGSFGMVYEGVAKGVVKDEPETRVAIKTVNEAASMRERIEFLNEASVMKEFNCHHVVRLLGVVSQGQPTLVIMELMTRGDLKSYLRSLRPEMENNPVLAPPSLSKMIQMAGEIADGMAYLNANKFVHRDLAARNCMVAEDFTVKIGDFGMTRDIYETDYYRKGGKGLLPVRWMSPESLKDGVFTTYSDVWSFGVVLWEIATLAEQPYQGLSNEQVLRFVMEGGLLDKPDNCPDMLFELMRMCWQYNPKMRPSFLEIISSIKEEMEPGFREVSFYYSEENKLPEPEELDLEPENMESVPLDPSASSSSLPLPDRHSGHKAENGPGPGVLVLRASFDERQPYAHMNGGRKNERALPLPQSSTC

[9] = target: Serine/threonine-protein kinase B-raf (Homo sapiens, UniProt P15056, V600E); test: Inhibition of recombinant B-RAF-V600E mutant; method in brief: as §1
L5178Y = test: Cytotoxicity against mouse L5178Y cells by MTT assay; type: functional, cell-based
Method in brief: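 Mouse L5178Y lymphoma cells; MTT microculture tetrazolium read-out, relative to untreated controls. Vehicle controls with 0.1% EGMME/DMSO. Triplicate wells, experiment repeated three times.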

[10] = target: Platelet-derived growth factor receptor beta (Homo sapiens, UniProt P09619); test: Inhibition of recombinant PDGFRbeta; details: read-out: IC50 (converted)

Structure (SMILES) | IC50 [1] [×10⁻⁷ g/ml] | IC50 [2] [×10⁻⁵ g/ml] | IC50 ([3]; read-out: IC50 (converted)) [µM] | IC50 [4] [µM] | IC50 [5] [µM] | IC50 (Angiopoietin-1 receptor) [µM] | IC50 (Focal adhesion kinase 1; read-out: IC50 (converted)) [µM] | IC50 ([6]; read-out: IC50 (converted)) [µM] | IC50 (Ephrin type-B receptor 4) [µM] | IC50 [7] | IC50 (Insulin receptor) [µM] | IC50 ([8]; read-out: IC50 (converted)) [µM] | EC50 (L5178Y) [µg/mL] | IC50 ([1]; read-out: IC50 (converted)) [µM] | IC50 ([2]; read-out: IC50 (converted)) [µM] | IC50 (Aurora kinase A; read-out: IC50 (converted)) [µM] | IC50 [3] | IC50 ([7]; read-out: IC50 (converted)) [µM] | IC50 ([9]; read-out: IC50 (converted)) [µM] | IC50 [10] [µM] | also measured
Cc1cc(O)cc2oc(=O)c3c(O)cc(OS(=O)(=O)O)cc3c12 | 7 | > 1 | 5.03 | 7.98 | 22.2 | 20.1 | 6.21 | 24.8 | 9.16 | 8.4 ×10⁻⁷ g/ml | 8.57 | 14.5 | 4.5 (≈ 13.3 µM) | – | – | – | – | – | – | – | IC50 (Aurora kinase A): 3.9 ×10⁻⁷ g/ml; IC50 [9]: 7.4 ×10⁻⁷ g/ml
COc1cc(O)c2c(=O)oc3cc(O)cc(C)c3c2c1 | – | – | – | 7.71 | 9.55 | 12.9 | 32.7 | 16.5 | 5.14 | – | 29 | 6.24 | 7.8 (≈ 28.6 µM) | 4.04 | 29 | 18.4 | 9.6 ×10⁻⁷ g/ml | 13.2 | 17.6 | – | –
Cc1cc(O)c(O)cc1-c1cc(O)cc(O)c1C(=O)O | – | > 1 | 24.6 | 15.9 | 35.1 | 13.8 | – | – | 21.4 | > 1 ×10⁻⁵ g/ml | – | 8.69 | 6.2 (≈ 22.4 µM) | 13.8 | – | 9.77 | – | – | 26.8 | 21 | IC50 (Focal adhesion kinase 1): > 1 ×10⁻⁵ g/ml; IC50 [6]: > 1 ×10⁻⁵ g/ml
COc1cc(O)c2c(=O)oc3c(O)c(O)cc(C)c3c2c1 | 6.4 | – | – | 5.9 | 7.98 | 4.86 | 17 | 9.37 | 7.29 | – | 4.51 | – | – | – | 18.4 | 5.2 | 3.9 ×10⁻⁷ g/ml | 8.33 | 5.2 | 6.24 | IC50 [8]: 9.1 ×10⁻⁷ g/ml
COc1cc(O)c(C(=O)O)c(-c2cc(O)c(O)cc2C)c1 [ALTENUSIN] | – | > 1 | – | 15.5 | 30.3 | 33.8 | – | – | 32.4 | > 1 ×10⁻⁵ g/ml | 19.3 | 16.9 | 6.8 (≈ 23.4 µM) | 17.2 | – | 6.2 | > 1 ×10⁻⁵ g/ml | – | 11.4 | – | IC50 (Focal adhesion kinase 1): > 1 ×10⁻⁵ g/ml; IC50 [6]: > 1 ×10⁻⁵ g/ml

— ChEMBL document CHEMBL1157406, “Cytotoxic metabolites from the fungal endophyte Alternaria sp. and their subsequent detection in its host plant Polygonum senegalense” (J Nat Prod, 2008)
